Hits are enriched below; roughly 1.1% of the tested compounds scored in any of these assays.
DSG3 Ab inh = blocks pemphigus antibody binding to human desmoglein-3; P32926; DSG3-coupled beads, scFv-anti-DSG3-GFP binding, flow cytometry; stronger effect = lower value; binding (percent of control), % at 10 µM; hit rate 0.48% among 310,000;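 active = binding more than 3 SD below its plate's average and above zero; inconclusive = below that plate limit but binding exactly zero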
Avidin fluor = compound fluoresces at 488/530 nm on avidin beads; compound fluorescence 488/530 nm, flow cytometry; stronger effect = higher value; fluorescence (KMESF) at 10 µM; hit rate 0.38% among 220,000; AID 1775; in the data active = fluorescence above about 47
Arr AP2 block = inhibitors of human beta-arrestin and AP2 interaction; FITC-arrestin peptide / GST-AP2 beads, flow cytometry; AP2 beta2 appendage carries R879A mutation; inhibition, % at 10 µM; hit rate 0.31% among 340,000;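 active = inhibition above a set limit, near 3 SD of compounds lacking own fluorescence, cut at about 54% in these data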
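Material – AP2 appendage R879A on GSH beads · Buffer or medium – PBS with 0.05% Tween 20 and 0.1% BSA · Probe or stimulus – fluorescein-tagged arrestin peptide at 50 nM final · Incubation – compound with beads 12 min RT, then probe 1 h RT · Detection – high-throughput flow cytometry of beads, ex 488, em 535 nm · Evaluation – percent response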
GSH bead fluor = GSH bead compound fluorescence profile; GSH beads flow cytometry, compound fluorescence 488/530 nm; stronger effect = higher value; fluorescence (KMESF) at 10 µM; hit rate 0.25% among 190,000; AID 1776; in the data active = fluorescence above about 89;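 note: glutathione beads carrying GST-tagged Bcl family fusion proteins plus one bare bead set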
Arr-AP2 CP1 = inhibitors of human beta-arrestin and AP2 interaction. GST-AP2 beads, FITC arrestin peptide binding, flow cytometry; GST-fused beta2-adaptin appendage, R879A mutant. shares compounds with Arr AP2 block. hit rate 2% among 1,300. inhibition, % at 10 µM;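 active = inhibition above a set limit, roughly 3 SD of non-fluorescent compound noise, cut at about 38% in these data; inactive = inhibition at or below that limit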;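 note: loss of bead fluorescence from 50 nM FITC arrestin peptide bound to appendage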
GST GSH counter = GST-GSH bead binding interference, counter-screen | shares compounds with Arr AP2 block | GST-fluorescein binding to GSH beads, fluorescence | inhibition, % at 10 µM | hit rate 2% among 1,300;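 active = inhibition above 50%, about 3 SD of the inhibition seen with non-fluorescent compounds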;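 note: fluorescein maleimide labelled GST captured on 4 micron glutathione beads; higher means more loss of bead fluorescence from quenching or blocked binding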
Hits are given with their value.

How did COc1ccc(C(C(=O)NC(C)(C)C)N(CCc2ccc(OC)c(OC)c2)C(=O)CCC(=O)Nc2cc(C)on2)cc1 (stereo not given) do in these assays?
DSG3 Ab inh: inactive; Arr AP2 block: inactive

How did COC(=O)Cc1c(C)c2ccc(O)c(CN3CCCC(C)C3)c2oc1=O (stereo not given) do in these assays?
DSG3 Ab inh: inactive; Avidin fluor: inactive; Arr AP2 block: 105; GSH bead fluor: inactive; Arr-AP2 CP1: inactive; GST GSH counter: inactive

Results for CC(C)[C@H](NC(=O)c1ccc(Cl)cc1Cl)C(=O)NNc1cccc(C(=O)O)c1 ?
DSG3 Ab inh: inactive; Arr AP2 block: inactive

How did Cc1cc(C)nc(NS(=O)(=O)c2ccc(NC(=S)NC(=O)c3ccco3)cc2)n1 do in these assays?
DSG3 Ab inh: inactive; Avidin fluor: inactive; Arr AP2 block: 58; GSH bead fluor: inactive; Arr-AP2 CP1: inactive; GST GSH counter: inactive

How did OCC[C@H]1C[C@H](O)[C@@H](O)[C@]2(CCCO2)O1 do in these assays?
DSG3 Ab inh: inactive; Arr AP2 block: inactive

How did O=C1CCCC/C1=N\Nc1ccc(OCc2ccccc2)cc1 do in these assays?
DSG3 Ab inh: inactive; Avidin fluor: inactive; Arr AP2 block: 98; GSH bead fluor: inactive; Arr-AP2 CP1: inactive; GST GSH counter: inactive

How did COc1ccccc1-c1ccc(SCc2ccc([N+](=O)[O-])cc2)nn1 do in these assays?
DSG3 Ab inh: inactive; Avidin fluor: inactive; Arr AP2 block: inactive; GSH bead fluor: inactive

Results for CCc1ccccc1NC1=NCC(=O)N1C1CCCC1 ?
DSG3 Ab inh: inactive; Avidin fluor: inactive; Arr AP2 block: inactive; GSH bead fluor: inactive

How did CC(=O)Nc1ccc(S(=O)(=O)N/N=C/c2cccnc2)cc1 do in these assays?
DSG3 Ab inh: inactive; Arr AP2 block: inactive

How did COc1cc(OC)cc(C(=O)NCC(=O)OCc2nc3ccccc3s2)c1 do in these assays?
DSG3 Ab inh: inactive; Avidin fluor: inactive; Arr AP2 block: 55; GSH bead fluor: inactive; Arr-AP2 CP1: inactive; GST GSH counter: inactive

What do the screens show for `COc1cccc(CC(=O)OCC(=O)NC2(C#N)CCCCC2)c1`?
DSG3 Ab inh: inactive; Arr AP2 block: inactive

How did C/C(=N\NC(=O)c1ccccc1OCCOc1ccccc1)c1ccccc1F do in these assays?
DSG3 Ab inh: inconclusive; Arr AP2 block: 76; Arr-AP2 CP1: inactive; GST GSH counter: inactive

Results for C(=N\n1cnnc1)/c1ccc(N2CCOCC2)s1 ?
DSG3 Ab inh: inactive; Avidin fluor: inactive; Arr AP2 block: 92; GSH bead fluor: inactive; Arr-AP2 CP1: inactive; GST GSH counter: inactive

Results for CC(NCC(=O)Nc1ccccc1C(=O)NC1CC1)c1cccc(C(F)(F)F)c1 (stereo not given) ?
DSG3 Ab inh: inactive; Arr AP2 block: inactive

Results for Cc1ccccc1C(=O)Nc1nnc(-c2cccnc2)o1 ?
Avidin fluor: inactive; Arr AP2 block: 60; GSH bead fluor: inactive; Arr-AP2 CP1: inactive; GST GSH counter: inactive

How did COCCCn1c(C)nnc1SCC(=O)NCc1ccco1 do in these assays?
Avidin fluor: inactive; Arr AP2 block: 55; GSH bead fluor: inactive; Arr-AP2 CP1: inactive; GST GSH counter: inactive

What do the screens show for `COc1cc(-c2nc(C(=O)NCC3CCCO3)cc3c2[nH]c2ccccc23)cc(OC)c1OC` (stereo not given)?
DSG3 Ab inh: inactive; Arr AP2 block: inactive

Results for Cc1cccc(C)c1NC(=O)C1CCCN1S(=O)(=O)c1ccc2c(c1)n(C)c(=O)c(=O)n2C (stereo not given) ?
DSG3 Ab inh: inactive; Arr AP2 block: inactive

Results for CCN(CC)S(=O)(=O)c1ccc2c(c1)nc(CCC(=O)Nc1cccc(C(F)(F)F)c1)n2CC ?
DSG3 Ab inh: inactive; Avidin fluor: inactive; Arr AP2 block: 85; GSH bead fluor: inactive; Arr-AP2 CP1: inactive; GST GSH counter: inactive

What do the screens show for `CC1CCCCC12NC(=O)N(CC(=O)Nc1cccnc1)C2=O` (stereo not given)?
DSG3 Ab inh: inactive

How did Nc1nc(NCc2ccccc2)nc(NCCO)c1[N+](=O)[O-] do in these assays?
Avidin fluor: inactive; Arr AP2 block: 56; Arr-AP2 CP1: inactive; GST GSH counter: inactive

How did O=C(c1ccco1)N1CCN(C(c2ccccc2)c2nnnn2Cc2cccs2)CC1 (stereo not given) do in these assays?
DSG3 Ab inh: inactive; Avidin fluor: inactive; Arr AP2 block: inactive; GSH bead fluor: inactive
